# Reference: ChEMBL document CHEMBL3297654, “Synthesis, antimicrobial and cytotoxic activities, and structure-activity relationships of gypsogenin derivatives against human cancer cells” (Eur J Med Chem, 2014)
# Activity calls are given as the source filed them. No cut-off for these calls is given here.
# What was measured:
# [1] = system: Proteus vulgaris; assay: Antimicrobial activity against Proteus vulgaris ATCC 33420 assessed as zone of inhibition at 30 uL for 24 hrs at 37 degC by disk diffusion test; type: functional, organism-based
# Summary of the method: (§1)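 Compound (30 µL of a fresh 1000 µg/mL DMSO stock) goes into a 6 mm well cut in Mueller Hinton agar inoculated with 0.1 mL broth culture adjusted to 0.5 McFarland (about 1×10^8 cells/mL). Plates are incubated 24 h at 37 °C, then zone of inhibition diameter is measured in mm.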
# [2] = system: HL-60; assay: Antiproliferative activity against human HL60 cells after 24 and 72 hrs by MTT assay; type: functional, cell-based
# Summary of the method: (§2)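 ATCC human cell lines are kept in RPMI, DMEM or McCoy's 5A with 10–15% heat-inactivated FCS at 37 °C and 5% CO2. They are seeded at 1×10^4–1×10^5 cells/mL in 48-well plates and exposed to 0.5, 10, 20 or 40 µM. Viability is read by MTT (590 nm) at 24 and 72 h. Growth is expressed relative to untreated cells and IC50 is fitted, in triplicate.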
# [3] = system: HT-29; assay: Antiproliferative activity against human HT-29 cells after 24 and 72 hrs by MTT assay; type: functional, cell-based; summary of the method: as §2
# [4] = system: MCF7; assay: Antiproliferative activity against human MCF7 cells after 24 and 72 hrs by MTT assay; type: functional, cell-based; summary of the method: as §2
# [5] = system: Saccharomyces cerevisiae; assay: Antimicrobial activity against Saccharomyces cerevisiae ATCC 9763 assessed as zone of inhibition at 30 uL for 24 hrs at 30 degC by disk diffusion test; type: functional, organism-based
# Summary of the method: (§3)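 Agar well diffusion on Mueller Hinton agar seeded with 0.1 mL broth culture (18–24 h), adjusted to 0.5 McFarland (about 1×10^8 bacteria or 1×10^6 yeast cells/mL). A 6 mm well is filled with 30 µL of compound from a fresh 1000 µg/mL DMSO stock. Plates are held at 30 °C for 24 h and inhibition zone diameter is read in mm.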
# [6] = system: Cyberlindnera jadinii; assay: Antimicrobial activity against Candida utilis ATCC 9950 assessed as zone of inhibition at 30 uL for 24 hrs at 30 degC by disk diffusion test; type: functional, organism-based; summary of the method: as §3
# [7] = system: MCF7; assay: Induction of necrosis in human MCF7 cells at 20 uM after 48 hrs by Hoechst 33258/propidium iodide staining based phase contrast microscopic analysis; type: functional
# Summary of the method: (§4)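 Cells in 48-well plates treated with 0.5, 10, 20 or 40 µM for 24 and 48 h. Values are read at 48 h, 20 µM for test agents and 0.5 µM for controls. Staining is Hoechst 33258/propidium iodide double staining with fluorescence microscopy. Blue nuclei are viable or early-to-mid apoptotic, and pink nuclei are late apoptotic or necrotic. Apoptosis and necrosis are scored from chromatin condensation as % of cells. Cells are grown at 37 °C in 5% CO2 in RPMI, DMEM or McCoy's 5A with 10–15% heat-inactivated FCS.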
# [8] = system: Candida tropicalis; assay: Antimicrobial activity against Candida tropicalis assessed as zone of inhibition at 30 uL for 24 hrs at 30 degC by disk diffusion test; type: functional, organism-based; summary of the method: as §3
# [9] = system: Nakaseomyces glabratus; assay: Antimicrobial activity against Candida glabrata assessed as zone of inhibition at 30 uL for 24 hrs at 30 degC by disk diffusion test; type: functional, organism-based; summary of the method: as §3
# [10] = system: Caco-2; assay: Antiproliferative activity against human Caco2 cells after 24 and 72 hrs by MTT assay; type: functional, cell-based; summary of the method: as §2
# [11] = system: HL-60; assay: Induction of apoptosis in human HL60 cells at 20 uM after 48 hrs by Hoechst 33258/propidium iodide staining based phase contrast microscopic analysis; type: functional; summary of the method: as §4
# [12] = system: Enterococcus faecalis; assay: Antimicrobial activity against Enterococcus faecalis ATCC 29212 assessed as zone of inhibition at 30 uL for 24 hrs at 37 degC by disk diffusion test; type: functional, organism-based; summary of the method: as §1
# [13] = system: HL-60; assay: Induction of necrosis in human HL60 cells at 20 uM after 48 hrs by Hoechst 33258/propidium iodide staining based phase contrast microscopic analysis; type: functional; summary of the method: as §4
# [14] = system: HT-29; assay: Induction of apoptosis in human HT-29 cells at 20 uM after 48 hrs by Hoechst 33258/propidium iodide staining based phase contrast microscopic analysis; type: functional; summary of the method: as §4
# [15] = system: Staphylococcus epidermidis; assay: Antimicrobial activity against Staphylococcus epidermidis ATCC 12228 assessed as zone of inhibition at 30 uL for 24 hrs at 37 degC by disk diffusion test; type: functional, organism-based; summary of the method: as §1
# [16] = system: Caco-2; assay: Induction of necrosis in human Caco2 cells at 20 uM after 48 hrs by Hoechst 33258/propidium iodide staining based phase contrast microscopic analysis; type: functional; summary of the method: as §4
# [17] = system: Pseudomonas aeruginosa; assay: Antimicrobial activity against Pseudomonas aeruginosa ATCC 35032 assessed as zone of inhibition at 30 uL for 24 hrs at 37 degC by disk diffusion test; type: functional, organism-based; summary of the method: as §1
# [18] = system: Bacillus cereus; assay: Antimicrobial activity against Bacillus cereus ATCC 11778 assessed as zone of inhibition at 30 uL for 24 hrs at 30 degC by disk diffusion test; type: functional; summary of the method: as §3
# [19] = system: HeLa; assay: Induction of apoptosis in human HeLa cells at 20 uM after 48 hrs by Hoechst 33258/propidium iodide staining based phase contrast microscopic analysis; type: functional; summary of the method: as §4
# [20] = system: Salmonella typhimurium; assay: Antimicrobial activity against Salmonella typhimurium ATCC 14028 assessed as zone of inhibition at 30 uL for 24 hrs at 37 degC by disk diffusion test; type: functional, organism-based; conditions: Salmonella enterica subsp. enterica serovar Typhimurium; summary of the method: as §1
# [21] = system: HeLa; assay: Induction of necrosis in human HeLa cells at 20 uM after 48 hrs by Hoechst 33258/propidium iodide staining based phase contrast microscopic analysis; type: functional; summary of the method: as §4
# [22] = system: SAOS-2; assay: Induction of necrosis in human Saos2 cells at 20 uM after 48 hrs by Hoechst 33258/propidium iodide staining based […] microscopic analysis; type: functional; summary of the method: as §4
# [23] = system: HeLa; assay: Antiproliferative activity against human HeLa cells after 24 and 72 hrs by MTT assay; type: functional, cell-based; summary of the method: as §2
# [24] = system: Micrococcus luteus; assay: Antimicrobial activity against Micrococcus luteus ATCC 9341 assessed as zone of inhibition at 30 uL for 24 hrs at 30 degC by disk diffusion test; type: functional, organism-based; summary of the method: as §3
# [25] = system: Staphylococcus aureus; assay: Antimicrobial activity against Staphylococcus aureus ATCC 25923 assessed as zone of inhibition at 30 uL for 24 hrs at 37 degC by disk diffusion test; type: functional, organism-based; summary of the method: as §1
# [26] = system: SAOS-2; assay: Induction of apoptosis in human Saos2 cells at 20 uM after 48 hrs by Hoechst 33258/propidium iodide staining based phase contrast microscopic analysis; type: functional; summary of the method: as §4
# [27] = system: Klebsiella pneumoniae; assay: Antimicrobial activity against Klebsiella pneumoniae ATCC 13882 assessed as zone of inhibition at 30 uL for 24 hrs at 37 degC by disk diffusion test; type: functional, organism-based; summary of the method: as §1
# [28] = system: Bacillus cereus; assay: Antimicrobial activity against Bacillus cereus ATCC 11778 for 24 hrs by microdillution method; type: functional; conditions: ATCC 11778, 24 h
# Summary of the method: (§5)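 Broth microdilution. Compound is dissolved in DMSO (2 mg/mL) and diluted in Mueller Hinton broth as two-fold serial dilutions from 256 to 0.125 µg/mL. Bacteria are pre-grown in nutrient broth at 30 °C, and the final inoculum is about 10^6 cfu/mL. Tests are incubated 37 °C for 24 h. MIC is the lowest concentration giving complete inhibition. Streptomycin is the positive control.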
# [29] = system: Bacillus subtilis; assay: Antimicrobial activity against Bacillus subtilis ATCC 6633 assessed as zone of inhibition at 30 uL for 24 hrs at 30 degC by disk diffusion test; type: functional; summary of the method: as §3
# [30] = system: HT-29; assay: Induction of necrosis in human HT-29 cells at 20 uM after 48 hrs by Hoechst 33258/propidium iodide staining based phase contrast microscopic analysis; type: functional; summary of the method: as §4
# [31] = system: MCF7; assay: Induction of apoptosis in human MCF7 cells at 20 uM after 48 hrs by Hoechst 33258/propidium iodide staining based phase contrast microscopic analysis; type: functional; summary of the method: as §4
# [32] = system: Bacillus thuringiensis; assay: Antimicrobial activity against Bacillus thuringiensis for 24 hrs by microdillution method; type: functional; summary of the method: as §5
# [33] = system: Bacillus thuringiensis; assay: Antimicrobial activity against Bacillus thuringiensis assessed as zone of inhibition at 30 uL for 24 hrs at 30 degC by disk diffusion test; type: functional; summary of the method: as §3
# [34] = system: Caco-2; assay: Induction of apoptosis in human Caco2 cells at 20 uM after 48 hrs by Hoechst 33258/propidium iodide staining based phase contrast microscopic analysis; type: functional; summary of the method: as §4
# [35] = system: Candida albicans; assay: Antimicrobial activity against Candida albicans ATCC 10231 assessed as zone of inhibition at 30 uL for 24 hrs at 30 degC by disk diffusion test; type: functional, organism-based; summary of the method: as §3
# [36] = system: Bacillus subtilis; assay: Antimicrobial activity against Bacillus subtilis ATCC 6633 for 24 hrs by microdillution method; type: functional; conditions: ATCC 6633, 24 h; summary of the method: as §5
# [37] = system: Escherichia coli; assay: Antimicrobial activity against Escherichia coli ATCC 25922 assessed as zone of inhibition at 30 uL for 24 hrs at 37 degC by disk diffusion test; type: functional, organism-based; summary of the method: as §1
# [38] = Antiproliferative activity against human Saos2 cells after 24 and 72 hrs by MTT assay; type: functional, cell-based; conditions: SAOS-2; summary of the method: as §2
SMILES,diameter of the inhibition zone (DIZ) [1],IC50 [2] [µM],IC50 [3] [µM],IC50 [4] [µM],diameter of the inhibition zone (DIZ) [5],diameter of the inhibition zone (DIZ) [6],Activity [7] [%],diameter of the inhibition zone (DIZ) [8],diameter of the inhibition zone (DIZ) [9],IC50 [10] [µM],Activity [11] [%],diameter of the inhibition zone (DIZ) [12],Activity [13] [%],Activity [14] [%],diameter of the inhibition zone (DIZ) [15],Activity [16] [%],diameter of the inhibition zone (DIZ) [17],diameter of the inhibition zone (DIZ) [18] [mm],Activity [19] [%],diameter of the inhibition zone (DIZ) [20],other results
CC(=O)O[C@H]1CC[C@]2(C)[C@H]3CC=C4[C@@H]5CC(C)(C)CC[C@]5(C(=O)O)CC[C@@]4(C)[C@]3(C)CC[C@H]2[C@]1(C)/C=N/NC(N)=S,inactive,12.8,13.3,7.5,inactive,inactive,63,inactive,inactive,30.4,2,inactive,67,3,inactive,29,inactive,14,2,inactive,Activity [21]: 65%; Activity [22]: 61%; IC50 [23]: 110 µM; diameter of the inhibition zone (DIZ) [24]: inactive; diameter of the inhibition zone (DIZ) [25]: inactive; Activity [26]: 2%; diameter of the inhibition zone (DIZ) [27]: inactive; MIC [28]: 32 µg/mL; diameter of the inhibition zone (DIZ) [29]: 14 mm; Activity [30]: 26%; Activity [31]: 6%; MIC [32]: 32 µg/mL; diameter of the inhibition zone (DIZ) [33]: 14 mm; Activity [34]: 3%; diameter of the inhibition zone (DIZ) [35]: inactive; MIC [36]: 32 µg/mL; diameter of the inhibition zone (DIZ) [37]: inactive; IC50 [38]: 10.1 µM
CC(=O)O[C@H]1CC[C@]2(C)[C@H]3CC=C4[C@@H]5CC(C)(C)CC[C@]5(C(=O)O)CC[C@@]4(C)[C@]3(C)CC[C@H]2[C@]1(C)C=O,inactive,10.8,11.1,20.5,inactive,inactive,29,inactive,inactive,17.4,8,inactive,25,0.8,inactive,55,inactive,9,4,inactive,Activity [21]: 33%; Activity [22]: 44%; IC50 [23]: 35 µM; diameter of the inhibition zone (DIZ) [24]: inactive; diameter of the inhibition zone (DIZ) [25]: inactive; Activity [26]: 3%; diameter of the inhibition zone (DIZ) [27]: inactive; MIC [28]: 128 µg/mL; diameter of the inhibition zone (DIZ) [29]: 11 mm; Activity [30]: 20%; Activity [31]: 5%; MIC [32]: 128 µg/mL; diameter of the inhibition zone (DIZ) [33]: 10 mm; Activity [34]: 3%; diameter of the inhibition zone (DIZ) [35]: inactive; MIC [36]: 64 µg/mL; diameter of the inhibition zone (DIZ) [37]: inactive; IC50 [38]: 8.24 µM
